# Assay results: ChEMBL document CHEMBL5030518, “Phorbol Diesters and 12-Deoxy-16-hydroxyphorbol 13,16-Diesters Induce TGFα Release and Adult Mouse Neurogenesis” (2021)
# Active and inactive are the calls of the source. The rule behind the calls is not given here.
# Tests used:
# [1] = Induction of TGFalpha release in serum-starved HEK293T cells coexpressing GFP fused mCherry assessed as reduction in mCherry/GFP ratio at 0.5 uM measured up to 180 mins by time-lapse microscopic analysis relative to control; type: functional, Homo sapiens, HEK-293T; design: scale not given: the % may be the effect or the level left; conditions: time min <=180
# Method in brief: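 HEK293T transfected with mCherry-TGFα-GFP fusion (mCherry N-terminal, GFP C-terminal), left overnight, then serum-starved 30 min in serum-free FluoroBrite DMEM. Compound added at 0.5 µM; live time-lapse imaging over 180 min. Membrane mCherry/GFP ratio normalized to pre-stimulation average; mean normalized ratio, n = 40.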
# Brain [2] = test: Induction of neurogenesis in CD-1 mouse brain assessed as increase in number of BrdU labeled proliferating cells at 5 uM, INH administered once daily for 3 days by confocal microscopic analysis; type: functional, tissue-based; conditions: time 3.0 day
# Method in brief: (§1)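 Healthy 2-month-old male CD1 mice given intranasal solution daily for 3 days, 12 µL/day in saline vehicle (3 µL per delivery, alternating nostrils). BrdU 100 mg/kg i.p. on the last day. SVZ sections immunostained for BrdU and DCX. Positive cells counted blinded in every fifth section (6–8 per brain) at 20×. Values are per mm3; mean ± SEM, n = 6 per group.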
# Neural Progenitor Cell [3] = test: Induction of cell proliferation in mouse SVZ-derived neural progenitor cells assessed as neurosphere formation at up to 5 uM measured after 72 hrs by phase contrast microscopic analysis; type: functional, tissue-based; conditions: dose microM <=5, time 72.0 hrs
# Method in brief: (§2)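 NPCs were isolated from the SVZ of postnatal day 7 CD1 mice and grown as floating neurospheres with bFGF. Increasing compound concentrations were added at seeding. After 72 h, neurosphere area was measured from phase-contrast images and expressed as % of bFGF-only control. Runs were in triplicate, at least […] independent times; mean ± SEM of nine measurements, two-tailed unpaired t-test.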
# Brain [4] = test: Induction of neurogenesis in CD-1 mouse brain assessed as increase in number of proliferative neuronal progenitors at 5 uM, INH administered once daily for 3 days by confocal microscopic analysis; type: functional, tissue-based; conditions: time 3.0 day; method in brief: as §1
# Neural Progenitor Cell [5] = test: Induction of cell proliferation in mouse SVZ-derived neural progenitor cells assessed as neurosphere formation at up to 0.5 uM measured after 72 hrs by phase contrast microscopic analysis; type: functional, tissue-based; conditions: dose microM <=0.5, time 72.0 hrs; method in brief: as §2
# HEK-293T = test: Induction of TGFalpha release in serum-starved HEK293T cells coexpressing GFP fused mCherry assessed as reduction in mCherry/GFP ratio at 0.5 uM measured up to 180 mins by time-lapse microscopic analysis; type: functional, cell-based; conditions: Homo sapiens, time min <=180
# Method in brief: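 HEK293T cells transfected with an mCherry-TGFα-GFP fusion (mCherry N-terminal, GFP C-terminal) and left overnight. Cells were then serum-starved 30 min in serum-free medium. Compounds were added at 0.5 μM and time-lapse imaging ran for 180 min. Membrane mCherry/GFP ratio was normalized to the pre-stimulation average, and the mean of n = 40 was reported.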
# Brain [6] = test: Induction of neurogenesis in CD-1 mouse brain assessed as increase in total neuronal progenitors double cortin cells at 10 nM, INH administered once daily for 3 days by confocal microscopic analysis; type: functional, tissue-based; conditions: time 3.0 day
# Method in brief: (§3)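 Male CD1 mice, 2 months old, received 12 μL/day intranasally for 3 days, given as 3 μL portions alternating nostrils with the neck extended. Vehicle was saline; treatment was randomized and coded. BrdU 100 mg/kg i.p. was given on the last day. BrdU and DCX in the SVZ were detected by immunohistochemistry in every fifth section (6–8 per brain) at 20×, with blinded counting. n = 6/group; t-test versus vehicle.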
# Brain [7] = test: Induction of neurogenesis in CD-1 mouse brain at 10 nM, INH administered once daily for 3 days by confocal microscopic analysis; type: functional, tissue-based; conditions: time 3.0 day; method in brief: as §3
# Brain [8] = test: Induction of neurogenesis in CD-1 mouse brain assessed as increase in number of proliferative neuronal progenitors at 10 nM, INH administered once daily for 3 days by confocal microscopic analysis; type: functional, tissue-based; conditions: time 3.0 day; method in brief: as §3
# Brain [9] = test: Induction of neurogenesis in CD-1 mouse brain assessed as increase in number of BrdU labeled proliferating cells at 10 nM, INH administered once daily for 3 days by confocal microscopic analysis; type: functional, tissue-based; conditions: time 3.0 day; method in brief: as §3
# Brain [10] = test: Induction of neurogenesis in CD-1 mouse brain at 5 uM, INH administered once daily for 3 days by confocal microscopic analysis; type: functional, tissue-based; conditions: time 3.0 day; method in brief: as §3
# Brain [11] = test: Induction of neurogenesis in CD-1 mouse brain at 100 nM, INH administered once daily for 3 days by confocal microscopic analysis; type: functional, tissue-based; conditions: time 3.0 day; method in brief: as §3
Structure (SMILES),Activity [1] [%],Activity (Neural Progenitor Cell [3]),Activity (HEK-293T),further results
CC1=C[C@H]2[C@@]3(O)[C@H](C)[C@@H](OC(=O)Cc4ccccc4)[C@]4(OC(=O)C(C)C)[C@H]([C@@H]3C=C(CO)C[C@]2(O)C1=O)C4(C)C,25,,,
CC(=O)O[C@@H]1[C@@H](C)[C@@]2(O)[C@@H](C=C(CO)C[C@]3(O)C(=O)C(C)=C[C@@H]23)[C@@H]2C(C)(C)[C@]12OC(C)=O,15,Active,,Activity (Brain [2]): Active; Activity (Brain [4]): Active
CC1=C[C@H]2[C@@]3(O)[C@H](C)C[C@]4(OC(=O)Cc5ccccc5)[C@H]([C@@H]3C=C(CO)C[C@]2(O)C1=O)[C@@]4(C)COC(=O)C(C)C,,Active,Active,Activity (Neural Progenitor Cell [5]): Active
CC1=C[C@H]2[C@@]3(O)[C@H](C)[C@@H](OC(=O)C(C)C)[C@]4(OC(=O)Cc5ccccc5)[C@H]([C@@H]3C=C(CO)C[C@]2(O)C1=O)C4(C)C,25,,,
CC1=C[C@H]2[C@@]3(O)[C@H](C)[C@@H](O)[C@]4(OC(=O)C(C)C)[C@H]([C@@H]3C=C(CO)C[C@]2(O)C1=O)C4(C)C,,inactive,inactive,
CC1=C[C@H]2[C@@]3(O)[C@H](C)[C@@H](OC(=O)Cc4ccccc4)[C@]4(OC(=O)Cc5ccccc5)[C@H]([C@@H]3C=C(CO)C[C@]2(O)C1=O)C4(C)C,25,,,
C/C=C(/C)C(=O)O[C@@H]1[C@@H](C)[C@@]2(O)[C@@H](C=C(CO)C[C@]3(O)C(=O)C(C)=C[C@@H]23)[C@@H]2C(C)(C)[C@]12OC(=O)C(C)C,15,,,
CC1=C[C@H]2[C@@]3(O)[C@H](C)[C@@H](O)[C@]4(O)[C@H]([C@@H]3C=C(CO)C[C@]2(O)C1=O)C4(C)C,,,inactive,
CC1=C[C@H]2[C@@]3(O)[C@H](C)[C@@H](OC(=O)C(C)C)[C@]4(OC(=O)C(C)C)[C@H]([C@@H]3C=C(CO)C[C@]2(O)C1=O)C4(C)C,,,,Activity (Brain [6]): Active; Activity (Neural Progenitor Cell [5]): Active; Activity (Brain [7]): Active; Activity (Brain [8]): Active; Activity (Brain [9]): Active; Activity (Brain [10]): inactive; Activity (Brain [11]): inactive
